The entries come from a sample that favours hits as a whole.
NALP1 inh: NALP1 inhibition; S. cerevisiae NALP1/ASC/caspase-1 growth, X-gal OD620, 72 h; 280,000 tested, 0.61% active; inhibition, % at 10 µM; in the data active means inhibition mostly above about 24%, no sharp cut-off; inactive means mostly below about 32%
L major viab: reduces viability of Leishmania major promastigotes. resazurin fluorescence viability. inhibition, % at 10 µM. 200,000 tested, 9% active; in the data active means inhibition above about 50%;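 further: promastigotes grown with compound for 44 hours at 28 °C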
PolyA inh: inhibitors of polyadenylation in S. cerevisiae. S. cerevisiae SKY197-pL101 polyadenylation reporter, beta-gal luminescence; efflux-impaired pdr1/pdr3 knockout yeast; score 100 = 6 SD above DMSO. activity score, % at 12 µM. 300,000 tested, 0.02% active;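 active means lowest replicate activity score at least 50, where 100 means six control SD above control mean; inconclusive means lowest score under 50 but half or more replicates reach 50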;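 further: yeast exposed to compound for 9 h at 30 °C; higher score means more reporter readthrough which indicates perturbed polyadenylation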
NLRP3 yeast inh: inhibitors of NALP3 inflammasome in yeast; inhibition, % at 10 µM; 330,000 tested, 0.39% active; Yeast reconstituted NLRP3/ASC/caspase-1, beta-gal luminescence, 24 h;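 active means inhibition of 50% or more; inactive means inhibition below 50%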;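 further: plate controls were induced DMSO wells for no effect and uninduced yeast grown without galactose for full effect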
Calb FLC: affects C. albicans growth with fluconazole; C. albicans CaCi-2 + fluconazole, Alamar Blue growth, 48 h; growth inhibition, % (no concentration beside the values); 300,000 tested, 0.57% active; AID 1979;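 active means growth inhibition above about 58% in most replicates, limit read from the data, passing the limit was not always enough; inconclusive means exactly half the replicates above a set limit; inactive means most replicates below a set limit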;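 further: all wells also contain fluconazole at 8 µg/ml as a sub-toxic cotreatment; 0% = median of DMSO wells and 100% = median of geldanamycin control wells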
T cruzi repl: T. cruzi replication inhibition; inhibition, % (no concentration beside the values); 300,000 tested, 1.4% active; T. cruzi beta-gal in NIH3T3, luminescence, 90 h;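 active means mean inhibition across valid replicates above about 55%, limit read from the data; inconclusive means mean below that limit but half or more replicates reach it; inactive means mean below it, under half of replicates reach it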;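 further: signal also drops with host cell toxicity which is not excluded here; 0% = plate median of DMSO wells and 100% = zero luminescence signal; higher percent means less beta-gal luminescence so fewer parasites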
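Material: NIH/3T3 host cells with β-galactosidase reporter T. cruzi; Input: 5,000 host fibroblasts per well; Medium: DMEM, 2% fetal bovine serum; Compound: 50 nL DMSO compound solution per well; Schedule: 3 h host attachment, then at least 90 h co-culture; Detection: luminescent β-galactosidase signal after 60 min lysis.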
Active calls of the source: *; ? = inconclusive; · = no result given.

SMILES	NALP1 inh	L major viab	PolyA inh	NLRP3 yeast inh	Calb FLC	T cruzi repl
C/C(=N\Nc1ccc([N+](=O)[O-])cc1)c1cccc(N)c1	9	61*	-17	33	-18	13
C(=C\c1ccccc1)/CSc1nnc(-c2cnccn2)n1Cc1ccco1	23	100*	-13	9	-7	0
CC(=O)Nc1cccc(C(=O)/C=C/c2ccc(N(C)C)cc2)c1	34	7	-16	17	2	3
CCCN1C(=O)/C(=C/c2ccc(C)o2)SC1=Nc1ccc(OC)cc1	9	4	6	31	6	22
CCn1cc(C(=O)N=c2sc3ccccc3n2C)c(=O)c2ccc(C)nc21	·	89*	·	·	·	·
CCOC(=O)C1CCN(Cc2cnc(Oc3ccc(N)cc3)s2)CC1	·	84*	0	28	-17	19
O=C(NC(=S)Nc1ccccc1Br)C1CCCC1	7	·	-2	30	-24	-18
O=C(NCc1ccccc1Br)c1ccc2c(c1)OCCO2	14	·	-12	26	2	3
CCCCC(Sc1nc(N)c(NC(=O)c2ccc(OC)cc2)c(=O)[nH]1)C(=O)O (stereo unspecified)	19	-5	1	25	-16	-4
Cn1c(=NC(=O)c2ccccc2[N+](=O)[O-])sc2cccc(F)c21	1	·	7	14	-1	-4
O=C(N/N=C/c1ccncc1)c1cccc([N+](=O)[O-])c1	16	-2	12	9	0	-5
CCC1=C/C(=C/c2sc3ccccc3[n+]2CC)CC(C)(C)C1	0	99*	-5	23	?	24
COC(=O)c1ccc(C(C(=O)NC2CCCCC2)N(Cc2ccc(F)cc2)C(=O)Cc2cccs2)cc1 (stereo unspecified)	11	56*	-2	9	-3	13
CCCCn1c(NC(=O)c2ccccc2)nc2ccccc21	24	96*	-19	33	40	56*
O=C(ON=C1CCN(S(=O)(=O)c2ccccc2)CC1)c1ccc(F)cc1	1	-6	-8	-2	0	-6
Cc1cc(C)n(C(C)CNS(=O)(=O)c2ccc(Cl)cc2)n1 (stereo unspecified)	7	·	5	-3	9	-2
c1coc(-c2nc3nc4ccccc4nc3n2-c2ccc3c(c2)OCCO3)c1	28	84*	·	·	·	·
C#CC[N+](C)(C)CCCCCCCCCC	31	58*	-11	16	-25	28
C=CCOc1cccc(CNc2cccc(C(=O)O)c2)c1	8	·	-5	0	-13	-7
CNc1ccc(C(=O)N2CCN(S(=O)(=O)c3ccc4c(c3)OCCCO4)CC2)cc1[N+](=O)[O-]	19	·	-5	28	-2	-2
CSc1cccc(NC(=S)N(Cc2ccccc2)Cc2cccnc2)c1	-3	96*	-12	3	1	83*
OCCC1CN(Cc2cccc3nonc23)CCN1C1CCCCC1 (stereo unspecified)	6	2	2	15	-19	-3
Cc1cc(Cl)n2nc(C)c(-c3ccc(Cl)cc3)c2n1	-19	27	·	6	113*	·
O=S(=O)(c1ccccc1)c1nc(-c2ccco2)oc1Nc1ccccc1	28	76*	-12	21	-2	23
Cc1ccc(S(=O)(=O)CCC(=O)N(C)C2CCCCC2)cc1	11	·	-16	16	1	9
SMILES	NALP1 inh	L major viab	PolyA inh	NLRP3 yeast inh	Calb FLC	T cruzi repl
COc1cccc(/C=N/NC(=O)c2cccc3ccccc23)c1OC	·	·	8	9	3	-7
Clc1ccc(CONc2ncnc3nonc23)c(Cl)c1	0	14	·	34	76*	28
Cc1ccc(NCc2ccc(O)c3ncccc23)cc1	-35	10	11	-52	64*	2
Cc1ccc(S(=O)(=O)NCCn2cnc([N+](=O)[O-])n2)cc1	-7	·	18	1	0	60*
O=C(Nc1cccc(S(=O)(=O)Nc2ccc(Cl)cc2)c1)c1ccc(Cl)nc1	30	21	1	15	2	-16
COc1ccc(Nc2c3c(nc4ccc(C)cc24)CCC3)cc1	11	·	-6	6	-28	30
CC(OC(=O)CCC(=O)c1ccc(Cl)s1)C(=O)NC1(C#N)CCCCC1 (stereo unspecified)	·	·	·	16	·	·
Cc1nn(C)c(C)c1S(=O)(=O)N1CCC(C(=O)NCCC2=CCCCC2)CC1	-8	4	-6	-5	-17	12
COc1cc(CN(C(=O)c2cccs2)C2CCS(=O)(=O)C2)cc(OC)c1OC (stereo unspecified)	4	·	18	1	?	-17
Brc1ccc(CSc2nnc(-c3ccco3)o2)cc1	22	17	-13	35	-12	-13
CC(C)C(C)(C#N)NC(=O)CSc1nc(C2CCCCC2)n(-c2ccccc2)n1 (stereo unspecified)	25	80*	-1	18	-7	10
COc1ccc(CCC(=O)Nc2cccc(Cl)c2)cc1	38	-7	1	29	-5	-4
CN(C)CCC1c2ccc(Cl)cc2CCc2cccnc21 (stereo unspecified) (tested in a mixture with another compound)	40*	·	-15	9	10	7
CCCn1c(O)c(N=N)c2ccccc21	19	-8	-19	0	30	-5
Cc1ccc(-c2nn(-c3ccccc3)c3[nH]c(=O)c(CNCc4ccccc4)cc23)cc1	11	97*	-11	25	7	18
C(/CCc1ccccc1)=N\Nc1nc2ccccc2[nH]1	1	67*	-4	1	-17	2
COc1cc(/C=C/C(=O)O)cc(S(=O)(=O)NCc2ccc3c(c2)OCO3)c1OC	-1	-5	7	26	-2	-3
COCCCN(C(=S)Nc1cccc(Cl)c1)C(C)c1ccncc1 (stereo unspecified)	22	63*	-3	11	-1	0
CNS(=O)(=O)c1cc(C(=O)OCC(=O)NC2CCCc3ccccc32)ccc1Cl (stereo unspecified)	28	-8	9	4	-1	-2
CN1CCN(S(=O)(=O)c2ccc(N3CCc4ccccc4C3)nc2)CC1	28	94*	-5	19	17	5
Clc1ccc(C2CSc3c4ncnc-4ncn32)cc1 (stereo unspecified)	40*	·	-5	10	-3	-3
COc1ccc(/C=C/C(=O)Nc2cc(C)nn2-c2nc3ccccc3[nH]2)cc1	27	0	12	-6	2	55*
CC(=O)NC(c1cccs1)c1cc([N+](=O)[O-])c2cccnc2c1O (stereo unspecified)	20	-3	-17	·	81*	28
Cc1cc(C(=O)c2ccccc2)c(NC(=O)CCl)s1	24	100*	-31	-15	12	10
COc1ccc(-c2cc(C(=O)N3CCOCC3)c3cc(C)ccc3n2)cc1	2	65*	-25	18	-17	-7

Screens deposited in PubChem BioAssay by several laboratories.
